Measured values reported in ChEMBL document CHEMBL4184148 (Bioorg Med Chem Lett, 2017).

Columns and labels:
[1] = target: SRSF protein kinase 1 (Homo sapiens) (UniProt Q96SB4); assay: Binding affinity to wild-type human full length SRPK1 (M1 to S655 residues) expressed in Escherichia coli BL21 at 1 uM by Kinomescan method relative to control
How it was run: (§1)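 Kinome-wide competition binding panel run by an outside provider, with each compound tested at a single concentration. Activity is read against the kinase panel.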

[2] = target: Casein kinase I isoform epsilon (Homo sapiens) (UniProt P49674); assay: Binding affinity to wild-type human full length CSNK1E (M1 to K416 residues) expressed in Escherichia coli BL21 at 1 uM by Kinomescan method relative to control
How it was run: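 Run as one kinome-wide competition binding panel with each compound at a single fixed concentration. Results were plotted as a kinome-wide selectivity map.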

[3] = target: Leukocyte tyrosine kinase receptor (Homo sapiens) (UniProt P29376); assay: Binding affinity to wild-type human partial length LTK (P422 to S744 residues) expressed in Escherichia coli BL21 at 1 uM by Kinomescan method relative to control
[4] = target: Ephrin type-A receptor 1 (Homo sapiens) (UniProt P21709); assay: Binding affinity to wild-type human partial length EPHA1 (V588 to I913 residues) expressed in Escherichia coli BL21 at 1 uM by Kinomescan method relative to control
[5] = test system: Mast/stem cell growth factor receptor Kit (Homo sapiens), P10721 [D816H]; assay: Binding affinity to human partial length KIT D816H mutant (I571 to D952 residues) expressed in HEK293 cells at 1 uM by Kinomescan method relative to control; format: cell-based
[6] = test system: Tyrosine-protein kinase ABL1 (Homo sapiens), P00519 [F317I]; assay: Binding affinity to human non-phosphorylated ABL1 F317I mutant (S229 to K512 residues) expressed in HEK293 cells at 1 uM by Kinomescan method relative to control; format: cell-based
[7] = target: Calcium/calmodulin-dependent protein kinase type II subunit delta (Homo sapiens) (UniProt Q13557); assay: Binding affinity to wild-type human partial length CAMK2D (M1 to E329 residues) expressed in Escherichia coli BL21 at 1 uM by Kinomescan method relative to control
[8] = target: Mitotic checkpoint serine/threonine-protein kinase BUB1 (Homo sapiens) (UniProt O43683); assay: Binding affinity to wild-type human partial length BUB1 (Q724 to K1085 residues) expressed in HEK293 cells at 1 uM by Kinomescan method relative to control; format: cell-based
[9] = target: Mitogen-activated protein kinase kinase kinase 10 (Homo sapiens) (UniProt Q02779); assay: Binding affinity to wild-type human partial length MLK2 (V52 to W380 residues) expressed in Escherichia coli BL21 at 1 uM by Kinomescan method relative to control
[10] = target: Insulin receptor-related protein (Homo sapiens) (UniProt P14616); assay: Binding affinity to wild-type human partial length INSRR (R950 to E1278 residues) expressed in Escherichia coli BL21 at 1 uM by Kinomescan method relative to control
[11] = target: Cyclin-dependent kinase 4/cyclin D1 (Homo sapiens) (UniProt P11802+P24385); assay: Binding affinity to wild-type human full length CDK4/cyclinD1 (M1 to E303 residues) expressed in HEK293 cells at 1 uM by Kinomescan method relative to control; format: cell-based
[12] = target: Serine/threonine-protein kinase Nek3 (Homo sapiens) (UniProt P51956); assay: Binding affinity to wild-type human full length NEK3 (M1 to R506 residues) expressed in HEK293 cells at 1 uM by Kinomescan method relative to control; format: cell-based; how it was run: as §1
[13] = target: Casein kinase I isoform alpha (Homo sapiens) (UniProt P48729); assay: Binding affinity to wild-type human partial length CSNK1A1 (M1 to L450 residues) expressed in HEK293 cells at 1 uM by Kinomescan method relative to control; format: cell-based
[14] = target: Tyrosine-protein kinase ABL1 (Homo sapiens) (UniProt P00519); assay: Binding affinity to wild-type human non-phosphorylated ABL1 (S229 to K512 residues) expressed in HEK293 cells at 1 uM by Kinomescan method relative to control; format: cell-based
[15] = target: cAMP-dependent protein kinase catalytic subunit beta (Homo sapiens) (UniProt P22694); assay: Binding affinity to wild-type human full length PKAC-beta (M1 to F351 residues) expressed in Escherichia coli BL21 at 1 uM by Kinomescan method relative to control; how it was run: as §1
[16] = target: Serine/threonine-protein kinase Sgk3 (Homo sapiens) (UniProt Q96BR1); assay: Binding affinity to wild-type human partial length SGK3 (M119 to L496 residues) expressed in HEK293 cells at 1 uM by Kinomescan method relative to control; format: cell-based
[17] = target: Mitogen-activated protein kinase kinase kinase 2 (Homo sapiens) (UniProt Q9Y2U5); assay: Binding affinity to wild-type human partial length MAP3K2 (S315 to H619 residues) expressed in HEK293 cells at 1 uM by Kinomescan method relative to control; format: cell-based
[18] = target: Mitogen-activated protein kinase kinase kinase 1 (Homo sapiens) (UniProt Q13233); assay: Binding affinity to wild-type human partial length MAP3K1 (L1202 to W1512 residues) expressed in HEK293 cells at 1 uM by Kinomescan method relative to control; format: cell-based
[19] = test system: HEK293; assay: Cytotoxicity against human HEK293 cells assessed as reduction in cell viability up to 33.3 uM after 72 hrs by CellTiter-Glo assay relative to control; format: cell-based; conditions: hek293, 72 h
How it was run: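 Cells were treated across a dose-response range for 72 h, and viability was read by CellTiter-Glo luminescence. Measurements were made in triplicate and reported with standard error.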

[20] = target: RAC-beta serine/threonine-protein kinase (Homo sapiens) (UniProt P31751); assay: Binding affinity to wild-type human partial length AKT2 expressed in Escherichia coli BL21 at 1 uM by Kinomescan method relative to control; how it was run: as §1
[21] = target: Tyrosine-protein kinase JAK1 (Homo sapiens) (UniProt P23458); assay: Binding affinity to wild-type human partial length JAK1 JH2 pseudokinase domain (R537 to D855 residues) expressed in HEK293 cells at 1 uM by Kinomescan method relative to control; format: cell-based
[22] = target: Activated CDC42 kinase 1 (Homo sapiens) (UniProt Q07912); assay: Binding affinity to wild-type human partial length TNK2 (S159 to D474 residues) expressed in Escherichia coli BL21 at 1 uM by Kinomescan method relative to control
[23] = test system: Phosphatidylinositol 4,5-bisphosphate 3-kinase catalytic subunit alpha isoform (Homo sapiens), P42336 [E545A]; assay: Binding affinity to human partial length PIK3CA E545A mutant (R108 to N1068 residues) expressed in HEK293 cells at 1 uM by Kinomescan method relative to control; format: cell-based
[24] = target: Ephrin type-A receptor 2 (Homo sapiens) (UniProt P29317); assay: Binding affinity to wild-type human partial length EPHA2 (T593 to V891 residues) expressed in Escherichia coli BL21 at 1 uM by Kinomescan method relative to control
[25] = target: Macrophage colony-stimulating factor 1 receptor (Homo sapiens) (UniProt P07333); assay: Binding affinity to wild-type human partial length CSF1R (I564 to S939 residues) expressed in Escherichia coli BL21 at 1 uM by Kinomescan method relative to control

Chain of Insulin receptor-related protein (Homo sapiens) (P14616 27-742 limits assumed): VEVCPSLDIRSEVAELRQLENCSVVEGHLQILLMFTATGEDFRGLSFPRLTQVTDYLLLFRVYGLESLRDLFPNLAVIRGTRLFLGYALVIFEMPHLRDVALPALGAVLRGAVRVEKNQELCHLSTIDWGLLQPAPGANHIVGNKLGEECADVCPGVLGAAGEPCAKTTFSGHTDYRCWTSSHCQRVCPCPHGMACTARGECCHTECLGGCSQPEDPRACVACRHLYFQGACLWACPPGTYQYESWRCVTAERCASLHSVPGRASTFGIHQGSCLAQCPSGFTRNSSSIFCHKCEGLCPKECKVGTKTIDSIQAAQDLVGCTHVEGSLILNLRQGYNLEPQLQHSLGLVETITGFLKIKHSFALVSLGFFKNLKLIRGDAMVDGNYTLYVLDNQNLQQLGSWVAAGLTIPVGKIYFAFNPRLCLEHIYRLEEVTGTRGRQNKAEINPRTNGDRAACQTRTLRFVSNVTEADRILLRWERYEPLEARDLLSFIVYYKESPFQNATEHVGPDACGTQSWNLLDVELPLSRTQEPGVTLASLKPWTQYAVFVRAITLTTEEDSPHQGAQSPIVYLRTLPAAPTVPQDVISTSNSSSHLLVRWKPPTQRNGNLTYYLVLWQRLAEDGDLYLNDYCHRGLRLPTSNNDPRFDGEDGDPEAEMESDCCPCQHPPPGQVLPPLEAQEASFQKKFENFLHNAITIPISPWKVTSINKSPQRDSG
Chain of Insulin receptor-related protein (Homo sapiens) (P14616 747-1297 limits assumed): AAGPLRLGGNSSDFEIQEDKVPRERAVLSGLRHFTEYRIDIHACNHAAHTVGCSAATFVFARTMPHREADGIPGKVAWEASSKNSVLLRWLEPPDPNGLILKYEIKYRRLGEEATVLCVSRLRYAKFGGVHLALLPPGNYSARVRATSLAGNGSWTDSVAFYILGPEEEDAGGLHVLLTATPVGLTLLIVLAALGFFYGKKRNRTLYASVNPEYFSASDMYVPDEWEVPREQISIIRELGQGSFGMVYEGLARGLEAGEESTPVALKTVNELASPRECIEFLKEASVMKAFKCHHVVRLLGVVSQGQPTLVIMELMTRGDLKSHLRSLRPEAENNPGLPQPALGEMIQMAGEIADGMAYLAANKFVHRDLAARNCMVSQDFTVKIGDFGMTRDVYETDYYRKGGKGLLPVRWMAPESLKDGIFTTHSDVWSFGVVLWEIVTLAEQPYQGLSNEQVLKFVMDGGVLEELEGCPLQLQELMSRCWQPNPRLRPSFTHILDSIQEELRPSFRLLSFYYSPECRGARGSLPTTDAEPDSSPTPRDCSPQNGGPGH
Chain of Tyrosine-protein kinase JAK1 (Homo sapiens) (P23458 whole entry, the tested form may be a part): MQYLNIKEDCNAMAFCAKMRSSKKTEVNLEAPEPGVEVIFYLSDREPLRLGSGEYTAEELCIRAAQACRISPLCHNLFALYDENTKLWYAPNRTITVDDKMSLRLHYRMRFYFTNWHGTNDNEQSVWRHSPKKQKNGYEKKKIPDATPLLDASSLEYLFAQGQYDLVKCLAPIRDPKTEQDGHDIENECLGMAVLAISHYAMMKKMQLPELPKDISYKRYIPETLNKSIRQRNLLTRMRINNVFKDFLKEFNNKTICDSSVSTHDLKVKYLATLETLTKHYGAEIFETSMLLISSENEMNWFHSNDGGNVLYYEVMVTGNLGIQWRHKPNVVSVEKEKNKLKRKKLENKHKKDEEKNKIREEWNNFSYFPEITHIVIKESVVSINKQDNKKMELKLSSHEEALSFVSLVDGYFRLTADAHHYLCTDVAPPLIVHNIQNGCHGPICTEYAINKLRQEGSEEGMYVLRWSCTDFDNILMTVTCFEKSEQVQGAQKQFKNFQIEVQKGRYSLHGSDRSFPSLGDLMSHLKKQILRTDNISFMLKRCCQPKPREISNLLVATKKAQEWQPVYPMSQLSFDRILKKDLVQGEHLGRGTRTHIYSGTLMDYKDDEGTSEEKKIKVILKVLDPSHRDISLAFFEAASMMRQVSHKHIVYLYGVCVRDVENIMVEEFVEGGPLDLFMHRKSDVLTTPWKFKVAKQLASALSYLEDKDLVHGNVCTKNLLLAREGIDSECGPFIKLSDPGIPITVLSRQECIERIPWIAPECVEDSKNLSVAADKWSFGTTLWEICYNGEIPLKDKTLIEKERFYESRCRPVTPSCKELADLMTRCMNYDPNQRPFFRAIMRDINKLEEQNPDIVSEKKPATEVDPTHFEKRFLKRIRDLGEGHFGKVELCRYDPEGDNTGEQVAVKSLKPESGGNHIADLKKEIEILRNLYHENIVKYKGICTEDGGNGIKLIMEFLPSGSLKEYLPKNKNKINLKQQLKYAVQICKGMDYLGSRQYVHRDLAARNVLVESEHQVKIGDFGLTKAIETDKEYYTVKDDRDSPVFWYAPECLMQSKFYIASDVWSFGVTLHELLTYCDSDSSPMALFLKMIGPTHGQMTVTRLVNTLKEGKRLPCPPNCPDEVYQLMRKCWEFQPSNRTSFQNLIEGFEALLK
Chain of Calcium/calmodulin-dependent protein kinase type II subunit delta (Homo sapiens) (Q13557 whole entry, the tested form may be a part): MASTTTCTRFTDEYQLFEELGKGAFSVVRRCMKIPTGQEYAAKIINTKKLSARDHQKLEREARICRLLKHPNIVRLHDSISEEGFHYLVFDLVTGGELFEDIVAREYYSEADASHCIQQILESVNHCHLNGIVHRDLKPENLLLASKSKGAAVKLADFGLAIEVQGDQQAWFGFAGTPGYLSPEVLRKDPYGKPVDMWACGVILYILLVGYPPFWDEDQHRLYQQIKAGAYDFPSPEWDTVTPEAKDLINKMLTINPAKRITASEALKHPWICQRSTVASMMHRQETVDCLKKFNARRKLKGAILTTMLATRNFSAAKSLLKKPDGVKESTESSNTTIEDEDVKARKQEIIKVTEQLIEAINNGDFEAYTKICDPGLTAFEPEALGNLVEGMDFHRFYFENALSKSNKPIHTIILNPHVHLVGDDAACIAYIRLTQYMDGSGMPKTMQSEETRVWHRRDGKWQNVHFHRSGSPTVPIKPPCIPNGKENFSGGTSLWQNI
Chain of Mitogen-activated protein kinase kinase kinase 1 (Homo sapiens) (Q13233 whole entry, the tested form may be a part): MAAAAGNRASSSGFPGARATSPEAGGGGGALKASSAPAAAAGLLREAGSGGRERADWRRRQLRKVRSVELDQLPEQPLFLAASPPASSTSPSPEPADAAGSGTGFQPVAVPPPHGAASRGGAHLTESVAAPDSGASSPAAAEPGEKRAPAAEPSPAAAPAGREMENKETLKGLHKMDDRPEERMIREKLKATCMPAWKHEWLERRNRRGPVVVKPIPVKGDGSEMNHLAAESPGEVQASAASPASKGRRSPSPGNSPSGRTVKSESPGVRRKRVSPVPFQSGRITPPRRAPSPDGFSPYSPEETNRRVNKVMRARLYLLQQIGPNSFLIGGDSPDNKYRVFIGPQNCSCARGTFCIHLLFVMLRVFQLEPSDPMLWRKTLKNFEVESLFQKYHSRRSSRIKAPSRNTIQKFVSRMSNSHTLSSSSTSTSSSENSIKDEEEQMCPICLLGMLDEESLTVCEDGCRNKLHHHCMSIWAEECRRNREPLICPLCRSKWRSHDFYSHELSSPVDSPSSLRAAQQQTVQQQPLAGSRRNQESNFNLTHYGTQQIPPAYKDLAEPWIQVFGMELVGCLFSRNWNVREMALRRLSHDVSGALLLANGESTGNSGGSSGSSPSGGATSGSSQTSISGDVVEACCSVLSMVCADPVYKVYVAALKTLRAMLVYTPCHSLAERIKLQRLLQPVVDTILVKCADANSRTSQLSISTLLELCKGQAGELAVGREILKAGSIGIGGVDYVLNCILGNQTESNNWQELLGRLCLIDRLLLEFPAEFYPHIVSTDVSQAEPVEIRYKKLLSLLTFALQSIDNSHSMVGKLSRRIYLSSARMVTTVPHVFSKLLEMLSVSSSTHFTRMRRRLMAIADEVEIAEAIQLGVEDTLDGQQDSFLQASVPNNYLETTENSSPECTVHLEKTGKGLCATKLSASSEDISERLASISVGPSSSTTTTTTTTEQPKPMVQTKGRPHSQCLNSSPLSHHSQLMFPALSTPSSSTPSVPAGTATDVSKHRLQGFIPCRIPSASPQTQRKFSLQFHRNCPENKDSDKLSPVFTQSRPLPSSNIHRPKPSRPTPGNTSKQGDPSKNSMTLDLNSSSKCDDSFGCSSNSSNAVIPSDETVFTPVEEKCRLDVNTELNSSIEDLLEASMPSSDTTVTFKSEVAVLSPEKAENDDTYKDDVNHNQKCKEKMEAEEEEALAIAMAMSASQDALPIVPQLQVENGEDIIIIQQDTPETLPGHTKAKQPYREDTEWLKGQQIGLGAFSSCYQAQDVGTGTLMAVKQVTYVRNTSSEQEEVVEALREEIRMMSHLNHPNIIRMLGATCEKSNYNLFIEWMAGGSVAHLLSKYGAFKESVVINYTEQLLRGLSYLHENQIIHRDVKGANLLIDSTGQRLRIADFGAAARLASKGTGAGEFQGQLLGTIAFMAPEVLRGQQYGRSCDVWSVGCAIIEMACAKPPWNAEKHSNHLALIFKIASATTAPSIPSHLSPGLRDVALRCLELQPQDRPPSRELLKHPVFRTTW
Chain of Serine/threonine-protein kinase Nek3 (Homo sapiens) (P51956 whole entry, the tested form may be a part, canonical isoform): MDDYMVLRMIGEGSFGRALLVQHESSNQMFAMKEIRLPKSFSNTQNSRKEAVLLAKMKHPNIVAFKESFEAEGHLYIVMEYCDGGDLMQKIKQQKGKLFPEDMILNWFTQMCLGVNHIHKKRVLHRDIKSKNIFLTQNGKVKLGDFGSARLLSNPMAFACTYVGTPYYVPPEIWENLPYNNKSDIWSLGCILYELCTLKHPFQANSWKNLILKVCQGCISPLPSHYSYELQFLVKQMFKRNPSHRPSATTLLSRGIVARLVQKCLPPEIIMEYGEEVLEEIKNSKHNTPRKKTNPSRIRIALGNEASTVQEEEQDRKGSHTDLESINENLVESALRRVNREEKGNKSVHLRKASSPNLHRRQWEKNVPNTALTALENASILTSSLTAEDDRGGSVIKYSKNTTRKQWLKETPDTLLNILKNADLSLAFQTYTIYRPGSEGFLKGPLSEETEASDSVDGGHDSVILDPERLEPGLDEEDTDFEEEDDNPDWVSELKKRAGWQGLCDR

Q: For `CCC(=O)Nc1ccc(C(=O)Nc2ccc(Nc3ncc4c(n3)N(C)c3ccc(C)cc3C(=O)N4C)cc2)cc1`, which Activity [1] is on record?
A: 86%

Q: And the Activity [2]?
A: 94%

Q: And the Activity [3]?
A: 85%

Q: And the Activity [4]?
A: 100%

Q: What about the Activity [5] of the same molecule?
A: 72%

Q: What about the Activity [6] of the same molecule?
A: 76%

Q: And the Activity [7]?
A: 99%

Q: And the Activity [8]?
A: 98%

Q: And the Activity [9]?
A: 74%

Q: What about the Activity [10] of the same molecule?
A: 100%

Q: And the Activity [11]?
A: 100%

Q: And the Activity [12]?
A: 70%

Q: What about the Activity [13] of the same molecule?
A: 58%

Q: What about the Activity [14] of the same molecule?
A: 67%

Q: And the Activity [15]?
A: 100%

Q: And the Activity [16]?
A: 81%

Q: And the Activity [17]?
A: 66%

Q: What about the Activity [18] of the same molecule?
A: 76%

Q: And the Activity [19]?
A: 50%

Q: What about the Activity [20] of the same molecule?
A: 100%

Q: And the Activity [21]?
A: 79%

Q: And the Activity [22]?
A: 86%

Q: And the Activity [23]?
A: 93%

Q: What about the Activity [24] of the same molecule?
A: 96%

Q: And the Activity [25]?
A: 87%

Q: Which Activity [1] does the source give for `C=CC(=O)Nc1ccc(C(=O)Nc2ccc(Nc3ncc4c(n3)N(C)c3ccc(C)cc3C(=O)N4C)cc2)cc1` here?
A: 89%

Q: What about the Activity [2] of the same molecule?
A: 100%

Q: What about the Activity [3] of the same molecule?
A: 96%

Q: And the Activity [4]?
A: 97%

Q: What about the Activity [5] of the same molecule?
A: 83%

Q: What about the Activity [6] of the same molecule?
A: 77%

Q: What about the Activity [7] of the same molecule?
A: 100%

Q: What about the Activity [8] of the same molecule?
A: 95%

Q: What about the Activity [9] of the same molecule?
A: 82%

Q: What about the Activity [10] of the same molecule?
A: 100%

Q: What about the Activity [11] of the same molecule?
A: 94%

Q: What about the Activity [12] of the same molecule?
A: 84%

Q: And the Activity [13]?
A: 86%

Q: What about the Activity [14] of the same molecule?
A: 77%

Q: What about the Activity [15] of the same molecule?
A: 100%

Q: And the Activity [16]?
A: 79%

Q: And the Activity [17]?
A: 85%

Q: And the Activity [18]?
A: 83%

Q: And the Activity [19]?
A: 50%

Q: And the Activity [20]?
A: 95%

Q: And the Activity [21]?
A: 100%

Q: What about the Activity [22] of the same molecule?
A: 96%

Q: What about the Activity [23] of the same molecule?
A: 78%

Q: What about the Activity [24] of the same molecule?
A: 93%

Q: What about the Activity [25] of the same molecule?
A: 100%
